Columns and labels:
Type in all cases: ADME, organism-based
Cerebellum [1] = test: Biodistribution in NMRI mouse cerebellum assessed per gram of tissue at 3.7 MBq/mL, iv after 2 mins by gamma counting; conditions: in vivo
Procedure, shortened: (§1)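 Male NMRI mice (30-40 g) under isoflurane (1.5-2.5% in oxygen) got 0.1 mL of HPLC-purified tracer diluted with 0.9% NaCl to 3.7 MBq/mL (ethanol ≤10%) via tail vein. Mice were decapitated at 2 or 60 min p.i., and organs, blood and urine were weighed and γ-counted. Values are background-corrected %ID or %ID/g, with blood mass taken as 7% of body mass.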

Liver [2] = test: Drug level in NMRI mouse liver assessed as standard uptake value at 3.7 MBq/mL, iv after 2 mins by gamma counting; conditions: in vivo
Procedure, shortened: (§2)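 Male NMRI mice (30-40 g) were anaesthetised with isoflurane. Each received 0.1 mL of HPLC-purified tracer, diluted in 0.9% NaCl to 3.7 MBq/mL (ethanol ≤10%), via a tail vein. Mice were decapitated at 2 or 60 min. Organs were dissected, weighed and γ-counted with background correction. SUV = (organ cpm/organ weight)/(total recovered counts/body weight). Blood mass was taken as 7% of body mass.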

Heart [3] = test: Biodistribution in NMRI mouse heart at 3.7 MBq/mL, iv after 60 mins by gamma counting; conditions: in vivo, 1 h; procedure, shortened: as §1
Lung [4] = test: Biodistribution in NMRI mouse lung at 3.7 MBq/mL, iv after 60 mins by gamma counting; conditions: in vivo, 1 h; procedure, shortened: as §1
[5] = Drug level in NMRI mouse spleen/pancreas assessed as standard uptake value at 3.7 MBq/mL, iv after 60 mins by gamma counting; conditions: in vivo, 1 h; procedure, shortened: as §2
[6] = Biodistribution in NMRI mouse cerebrum assessed per gram of tissue at 3.7 MBq/mL, iv after 60 mins by gamma counting; conditions: in vivo, 1 h; procedure, shortened: as §1
Lung [7] = test: Biodistribution in NMRI mouse lung at 3.7 MBq/mL, iv after 2 mins by gamma counting; conditions: in vivo; procedure, shortened: as §1
Blood [8] = test: Biodistribution in NMRI mouse blood at 3.7 MBq/mL, iv after 60 mins by gamma counting; conditions: in vivo, 1 h; procedure, shortened: as §1
Stomach [9] = test: Biodistribution in NMRI mouse stomach at 3.7 MBq/mL, iv after 60 mins by gamma counting; conditions: in vivo, 1 h; procedure, shortened: as §1
[10] = Biodistribution in NMRI mouse urine at 3.7 MBq/mL, iv after 60 mins by gamma counting; conditions: in vivo, 1 h; procedure, shortened: as §1
[11] = Biodistribution in NMRI mouse spleen/pancreas at 3.7 MBq/mL, iv after 60 mins by gamma counting; conditions: in vivo, 1 h; procedure, shortened: as §1
Lung [12] = test: Biodistribution in NMRI mouse lung assessed per gram of tissue at 3.7 MBq/mL, iv after 60 mins by gamma counting; conditions: in vivo, 1 h; procedure, shortened: as §1
Kidney [13] = test: Drug level in NMRI mouse kidney assessed as standard uptake value at 3.7 MBq/mL, iv after 60 mins by gamma counting; conditions: in vivo, 1 h; procedure, shortened: as §2
Blood [14] = test: Biodistribution in NMRI mouse blood at 3.7 MBq/mL, iv after 2 mins by gamma counting; conditions: in vivo; procedure, shortened: as §1
Blood [15] = test: Drug level in NMRI mouse blood assessed as standard uptake value at 3.7 MBq/mL, iv after 2 mins by gamma counting; conditions: in vivo; procedure, shortened: as §2
Cerebellum [16] = test: Drug level in NMRI mouse cerebellum assessed as standard uptake value at 3.7 MBq/mL, iv after 2 mins by gamma counting; conditions: in vivo; procedure, shortened: as §2
Cerebellum [17] = test: Biodistribution in NMRI mouse cerebellum at 3.7 MBq/mL, iv after 60 mins by gamma counting; conditions: in vivo, 1 h; procedure, shortened: as §1
[18] = Biodistribution in NMRI mouse spleen/pancreas assessed per gram of tissue at 3.7 MBq/mL, iv after 2 mins by gamma counting; conditions: in vivo; procedure, shortened: as §1
Liver [19] = test: Biodistribution in NMRI mouse liver assessed per gram of tissue at 3.7 MBq/mL, iv after 2 mins by gamma counting; conditions: in vivo
[20] = Drug level in NMRI mouse cerebrum assessed as standard uptake value at 3.7 MBq/mL, iv after 2 mins by gamma counting; conditions: in vivo; procedure, shortened: as §2
Heart [21] = test: Biodistribution in NMRI mouse heart assessed per gram of tissue at 3.7 MBq/mL, iv after 60 mins by gamma counting; conditions: in vivo, 1 h; procedure, shortened: as §1
Stomach [22] = test: Biodistribution in NMRI mouse stomach at 3.7 MBq/mL, iv after 2 mins by gamma counting; conditions: in vivo; procedure, shortened: as §1
Liver [23] = test: Drug level in NMRI mouse liver assessed as standard uptake value at 3.7 MBq/mL, iv after 60 mins by gamma counting; conditions: in vivo, 1 h; procedure, shortened: as §2
Liver [24] = test: Biodistribution in NMRI mouse liver at 3.7 MBq/mL, iv after 2 mins by gamma counting; conditions: in vivo; procedure, shortened: as §1
Lung [25] = test: Drug level in NMRI mouse lung assessed as standard uptake value at 3.7 MBq/mL, iv after 60 mins by gamma counting; conditions: in vivo, 1 h; procedure, shortened: as §2
[26] = Biodistribution in NMRI mouse cerebrum at 3.7 MBq/mL, iv after 2 mins by gamma counting; conditions: in vivo; procedure, shortened: as §1
[27] = Biodistribution in NMRI mouse spleen/pancreas at 3.7 MBq/mL, iv after 2 mins by gamma counting; conditions: in vivo; procedure, shortened: as §1
Blood [28] = test: Biodistribution in NMRI mouse blood assessed per gram of tissue at 3.7 MBq/mL, iv after 60 mins by gamma counting; conditions: in vivo, 1 h; procedure, shortened: as §1
Liver [29] = test: Biodistribution in NMRI mouse liver assessed per gram of tissue at 3.7 MBq/mL, iv after 60 mins by gamma counting; conditions: in vivo, 1 h; procedure, shortened: as §1
[30] = Drug level in NMRI mouse spleen/pancreas assessed as standard uptake value at 3.7 MBq/mL, iv after 2 mins by gamma counting; conditions: in vivo; procedure, shortened: as §2
[31] = Biodistribution in NMRI mouse spleen/pancreas assessed per gram of tissue at 3.7 MBq/mL, iv after 60 mins by gamma counting; conditions: in vivo, 1 h; procedure, shortened: as §1
Heart [32] = test: Biodistribution in NMRI mouse heart assessed per gram of tissue at 3.7 MBq/mL, iv after 2 mins by gamma counting; conditions: in vivo; procedure, shortened: as §1
Intestine = test: Biodistribution in NMRI mouse intestine at 3.7 MBq/mL, iv after 60 mins by gamma counting; conditions: in vivo, 1 h; procedure, shortened: as §1
[33] = Biodistribution in NMRI mouse urine at 3.7 MBq/mL, iv after 2 mins by gamma counting; conditions: in vivo; procedure, shortened: as §1
Blood [34] = test: Drug level in NMRI mouse blood assessed as standard uptake value at 3.7 MBq/mL, iv after 60 mins by gamma counting; conditions: in vivo, 1 h; procedure, shortened: as §2
Blood [35] = test: Biodistribution in NMRI mouse blood assessed per gram of tissue at 3.7 MBq/mL, iv after 2 mins by gamma counting; conditions: in vivo; procedure, shortened: as §1
Liver [36] = test: Biodistribution in NMRI mouse liver at 3.7 MBq/mL, iv after 60 mins by gamma counting; conditions: in vivo, 1 h; procedure, shortened: as §1
Heart [37] = test: Drug level in NMRI mouse heart assessed as standard uptake value at 3.7 MBq/mL, iv after 2 mins by gamma counting; conditions: in vivo; procedure, shortened: as §2
Cerebellum [38] = test: Drug level in NMRI mouse cerebellum assessed as standard uptake value at 3.7 MBq/mL, iv after 60 mins by gamma counting; conditions: in vivo, 1 h; procedure, shortened: as §2
Kidney [39] = test: Biodistribution in NMRI mouse kidney at 3.7 MBq/mL, iv after 2 mins by gamma counting; conditions: in vivo; procedure, shortened: as §1
[40] = Drug level in NMRI mouse cerebrum assessed as standard uptake value at 3.7 MBq/mL, iv after 60 mins by gamma counting; conditions: in vivo, 1 h; procedure, shortened: as §2
Heart [41] = test: Biodistribution in NMRI mouse heart at 3.7 MBq/mL, iv after 2 mins by gamma counting; conditions: in vivo; procedure, shortened: as §1
Kidney [42] = test: Drug level in NMRI mouse kidney assessed as standard uptake value at 3.7 MBq/mL, iv after 2 mins by gamma counting; conditions: in vivo; procedure, shortened: as §2

For `Nc1ccc2nc(-c3ccc([18F])cc3)sc2c1`, the Drug uptake (Cerebellum [1]) was 15.48%, the SUV (Liver [2]) was 6.4 and the Drug uptake (Heart [3]) was 0.1%. For the same molecule, the Drug uptake (Lung [4]) was 0.3%, the SUV [5] was 0.3 and the Drug uptake [6] was 0.97%. The Drug uptake (Lung [7]) was 2%, the Drug uptake (Blood [8]) was 1.3% and the Drug uptake (Stomach [9]) was 0.6%. It also gave a Drug uptake [10] of 4.9%, a Drug uptake [11] of 0.3% and a Drug uptake (Lung [12]) of 1.2%. It also gave an SUV (Kidney [13]) of 0.6, a Drug uptake (Blood [14]) of 5.3% and an SUV (Blood [15]) of 0.8. It also gave an SUV (Cerebellum [16]) of 4.96, a Drug uptake (Cerebellum [17]) of 0.17% and a Drug uptake [18] of 6.8%. It also gave a Drug uptake (Liver [19]) of 20%, an SUV [20] of 4.47 and a Drug uptake (Heart [21]) of 0.7%. It also gave a Drug uptake (Stomach [22]) of 1.6%, an SUV (Liver [23]) of 1.8 and a Drug uptake (Liver [24]) of 39.8%. For the same molecule, the SUV (Lung [25]) was 0.4, the Drug uptake [26] was 4.56% and the Drug uptake [27] was 1.4%. It also gave a Drug uptake (Blood [28]) of 0.6%, a Drug uptake (Liver [29]) of 5.6% and an SUV [30] of 2.2. It also gave a Drug uptake [31] of 1.1%, a Drug uptake (Heart [32]) of 5.9% and a Drug uptake (Intestine) of 68.6%. It also gave a Drug uptake [33] of 0.2%, an SUV (Blood [34]) of 0.2 and a Drug uptake (Blood [35]) of 2.4%. For the same molecule, the Drug uptake (Liver [36]) was 10.7%, the SUV (Heart [37]) was 1.9 and the SUV (Cerebellum [38]) was 0.42. For the same molecule, the Drug uptake (Kidney [39]) was 8.3%, the SUV [40] was 0.31 and the Drug uptake (Heart [41]) was 0.7%.

`[11CH3]Nc1ccc(-c2nc3ccc(O)cc3s2)cc1` [PITTSBURGH COMPOUND B] gave a Drug uptake (Cerebellum [1]) of 1.6%, an SUV (Liver [2]) of 2.9 and a Drug uptake (Heart [3]) of 0.3%. For the same molecule, the Drug uptake (Lung [4]) was 0.3%, the SUV [5] was 0.2 and the Drug uptake [6] was 0.6%. The Drug uptake (Lung [7]) was 0.9%, the Drug uptake (Blood [8]) was 2.7% and the Drug uptake (Stomach [9]) was 0.3%. It also gave a Drug uptake [10] of 24.4%, a Drug uptake [11] of 0.1% and a Drug uptake (Lung [12]) of 1.3%. For the same molecule, the SUV (Kidney [13]) was 3.3, the Drug uptake (Blood [14]) was 7.9% and the SUV (Blood [15]) was 1.13. It also gave an SUV (Cerebellum [16]) of 0.59, a Drug uptake (Cerebellum [17]) of 0.03% and a Drug uptake [18] of 4.7%. It also gave a Drug uptake (Liver [19]) of 7.9%, an SUV [20] of 1.33 and a Drug uptake (Heart [21]) of 2.1%. For the same molecule, the Drug uptake (Stomach [22]) was 1.1%, the Drug uptake (Liver [24]) was 15.6% and the SUV (Lung [25]) was 0.4. The Drug uptake [26] was 1.08%, the Drug uptake [27] was 0.6% and the Drug uptake (Blood [28]) was 1.1%. For the same molecule, the Drug uptake (Liver [29]) was 5%, the SUV (Kidney [42]) was 7.4 and the Drug uptake [31] was 0.7%. The Drug uptake (Heart [32]) was 4.2%, the Drug uptake (Intestine) was 42.5% and the Drug uptake [33] was 0.2%. For the same molecule, the SUV (Blood [34]) was 0.4, the Drug uptake (Blood [35]) was 3.1% and the Drug uptake (Liver [36]) was 9.8%. The SUV (Heart [37]) was 1.5, the SUV (Cerebellum [38]) was 0.11 and the Drug uptake (Kidney [39]) was 10.3%. It also gave an SUV [40] of 0.22 and a Drug uptake (Heart [41]) of 0.6%.

— ChEMBL document CHEMBL1154674, “Synthesis and evaluation of three 18F-labeled aminophenylbenzothiazoles as amyloid imaging agents” (J Med Chem, 2009)
